ChEMBL document CHEMBL1135896, “Synthesis and notable antimalarial activity of acyclic peroxides, L-(alkyldioxy)-L-(methyldioxy)cyclododecanes” (J Med Chem, 2002)

Tests used:
FM3A [1] = experiment: Mammalian cell cytotoxicity assessed against mouse mammary tumor FM3A cells; assay type: functional, cell-based
In short: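 Mouse mammary tumor FM3A cells in culture used as a mammalian cytotoxicity control; EC50 determined by a previously reported protocol. Selectivity is the mean EC50 for FM3A cells divided by the mean EC50 for P. falciparum.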

Plasmodium falciparum = experiment: (§1) In vitro antimalarial activity against Plasmodium falciparum; assay type: functional, organism-based
FM3A [2] = experiment: as §1; assay type: functional
Mus musculus [3] = experiment: In vivo 50% effective dose tested against Plasmodium berghei NK65 infected mice (Mus musculus), after intraperitoneal administration; assay type: functional; conditions: ip
In short: (§2)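 Mice infected with P. berghei, in groups of five, were given the compounds intraperitoneally in olive oil at various concentrations. Dosing was once daily on days 0–3. Parasitemia was determined on day 4, and ED values were derived by a previously reported protocol.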

Mus musculus [4] = experiment: In vivo 50% effective dose tested against Plasmodium berghei NK65 infected mice (Mus musculus), after oral administration.; assay type: functional
In short: (§3)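 Mice infected with P. berghei, in groups of five, were given the compounds orally in olive oil at various concentrations. Dosing was once daily on days 0–3. Parasitemia was determined on day 4, and ED values were derived by a previously reported protocol.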

Mus musculus [5] = experiment: In vivo 90% effective dose tested against Plasmodium berghei NK65 infected mice (Mus musculus), after oral administration.; assay type: functional; in short: as §3
Mus musculus [6] = experiment: In vivo 90% effective dose tested against Plasmodium berghei NK65 infected mice (Mus musculus), after intraperitoneal administration; assay type: functional; conditions: ip; in short: as §2
Mus musculus [7] = experiment: In vivo […] effective dose tested against Plasmodium berghei NK 65 infected mice (Mus musculus), after intraperitoneal administration; assay type: functional; conditions: ip; in short: as §2

`CCOC(C)OOC1(OOC)CCCCCCCCCCC1` (stereo unspecified) gave an EC50 (FM3A [1]) of 12 µM, an EC50 (Plasmodium falciparum) of 0.29 µM and a Selectivity ratio (FM3A [2]) of 41.
In the case of `COOC1(OOC(C)(C)OC)CCCCCCCCCCC1`, the EC50 (FM3A [1]) is reported as 7.3 µM, the EC50 (Plasmodium falciparum) is reported as 0.24 µM and the Selectivity ratio (FM3A [2]) is reported as 30.
Work on `C=C(C)COOC1(OOC)CCCCCCCCCCC1` yielded an EC50 (FM3A [1]) of 17 µM, an EC50 (Plasmodium falciparum) of 1.3 µM and a Selectivity ratio (FM3A [2]) of 13.
For `COOC1(OOCCCCCCI)CCCCCCCCCCC1`, the EC50 (FM3A [1]) was 86 µM, the EC50 (Plasmodium falciparum) was 0.74 µM and the Selectivity ratio (FM3A [2]) was 116.
With `C=C(C)COOC1(OOCC(=C)C)CCCCCCCCCCC1` the EC50 (FM3A [1]) was 38 µM, the EC50 (Plasmodium falciparum) was 1.5 µM and the Selectivity ratio (FM3A [2]) was 25.
`COOC1(OOC)CCCCCCCCCCC1` showed an EC50 (FM3A [1]) of 1.5 µM, an ED50 (Mus musculus [3]) of 13 mg/kg and an ED50 (Mus musculus [4]) of 30 mg/kg. For the same compound, the EC50 (Plasmodium falciparum) was 0.086 µM, the Selectivity ratio (FM3A [2]) was 17 and the ED90 (Mus musculus [5]) was 60 mg/kg. It also gave an ED90 (Mus musculus [6]) of 20 mg/kg.
`CCCOOC1(OOCCC)CCCCCCCCCCC1` gave an EC50 (FM3A [1]) of 12 µM, an EC50 (Plasmodium falciparum) of 1.8 µM and a Selectivity ratio (FM3A [2]) of 7.
In the case of `CCCCC(CCCC)(OC)OOCC`, the EC50 (FM3A [1]) is reported as greater than 48 µM, the EC50 (Plasmodium falciparum) is reported as 8.6 µM and the Selectivity ratio (FM3A [2]) is reported as greater than 6.
Compound `CCCCOOC1(OOCCCC)CCCCCCCCCCC1` has an EC50 (FM3A [1]) of 8.5 µM, an EC50 (Plasmodium falciparum) of 2.1 µM and a Selectivity ratio (FM3A [2]) of 4.
Work on `COOC1(OOCCCCCCO)CCCCCCCCCCC1` yielded an EC50 (FM3A [1]) of 1.6 µM, an ED50 (Mus musculus [3]) of 30 mg/kg and an EC50 (Plasmodium falciparum) of 0.072 µM. The Selectivity ratio (FM3A [2]) was 22 and the ED90 (Mus musculus [6]) was 60 mg/kg.
Compound `COOC1(OOCCCCCCOC2CCOCC2)CCCCCCCCCCC1` has an EC50 (FM3A [1]) of 7.6 µM, an EC50 (Plasmodium falciparum) of 0.9 µM and a Selectivity ratio (FM3A [2]) of 8.
In the case of `C=CCOOC1(OOCC=C)CCCCCCCCCCC1`, the EC50 (FM3A [1]) is reported as 14 µM, the EC50 (Plasmodium falciparum) is reported as 1.6 µM and the Selectivity ratio (FM3A [2]) is reported as 9.
`CCCOOC1(OC)CCCCCCCCCCC1` was tested, and the EC50 (FM3A [1]) was greater than 37 µM, the EC50 (Plasmodium falciparum) was 0.62 µM and the Selectivity ratio (FM3A [2]) was greater than 60.
`COOC1(OOCCC(=O)O)CCCCCCCCCCC1` was tested, and the EC50 (FM3A [1]) was 0.45 µM and the EC50 (Plasmodium falciparum) was 5 µM.
With `COOC1(OOCCC(=O)OC)CCCCCCCCCCC1` the EC50 (FM3A [1]) was 1.4 µM, the EC50 (Plasmodium falciparum) was 0.23 µM and the Selectivity ratio (FM3A [2]) was 6.
Compound `C=C(C)COOC(CCCC)(CCCC)OOC` has an EC50 (FM3A [1]) of 15 µM, an EC50 (Plasmodium falciparum) of 1.6 µM and a Selectivity ratio (FM3A [2]) of 9.
With `COOC1(OOCCCc2ccccc2)CCCCCCCCCCC1` the EC50 (FM3A [1]) was 34 µM, the EC50 (Plasmodium falciparum) was 1 µM and the Selectivity ratio (FM3A [2]) was 34.
`C=CCCOOC1(OOC)CCCCCCCCCCC1` gave an EC50 (FM3A [1]) of 6 µM, an EC50 (Plasmodium falciparum) of 0.38 µM and a Selectivity ratio (FM3A [2]) of 16.
`COOC1(OOCCCCCC(=O)O)CCCCCCCCCCC1` showed an EC50 (FM3A [1]) of 14 µM, an EC50 (Plasmodium falciparum) of 0.27 µM and a Selectivity ratio (FM3A [2]) of 52.
For `CCCCOOC1(OOC)CCCCCCCCCCC1`, the EC50 (FM3A [1]) was 20 µM, the ED50 (Mus musculus [3]) was 35 mg/kg and the EC50 (Plasmodium falciparum) was 0.22 µM. For the same compound, the Selectivity ratio (FM3A [2]) was 91 and the ED90 (Mus musculus [6]) was 80 mg/kg.
`CCOOC1(OOCC)CCCCCCCCCCC1` showed an EC50 (FM3A [1]) of 10 µM, an ED50 (Mus musculus [3]) of 41 mg/kg and an EC50 (Plasmodium falciparum) of 0.2 µM. The ED50 (Mus musculus [7]) was 64 mg/kg and the Selectivity ratio (FM3A [2]) was 50.
`CCOOC1(OC)CCCCCCCCCCC1` gave an EC50 (FM3A [1]) of 26 µM, an ED50 (Mus musculus [3]) greater than 100 mg/kg and an EC50 (Plasmodium falciparum) of 0.23 µM. For the same compound, the Selectivity ratio (FM3A [2]) was 113.
In the case of `COOC1(OC)CCCCCCCCCCC1`, the EC50 (FM3A [1]) is reported as 19 µM, the ED50 (Mus musculus [3]) is reported as 30 mg/kg and the EC50 (Plasmodium falciparum) is reported as 0.08 µM. The Selectivity ratio (FM3A [2]) was 238 and the ED90 (Mus musculus [6]) was 68 mg/kg.
`C[C@@H]1CC[C@H]2[C@@H](C)C(=O)O[C@@H]3O[C@@]4(C)CC[C@@H]1[C@]32OO4` [ARTEMISININ] showed an ED50 (Mus musculus [3]) of 5.4 mg/kg, an ED50 (Mus musculus [4]) of 13 mg/kg and a Selectivity ratio (FM3A [2]) of 1000. The ED90 (Mus musculus [5]) was 89 mg/kg and the ED90 (Mus musculus [6]) was 32 mg/kg.
